Legend:
[1] = Cytotoxicity against human U87 cells expressing wild-type p53 after 48 hrs by MTT assay; assay type: functional, cell-based, U-87MG ATCC; details: U-87 MG, read-out: pIC50 (converted)
In short: (§1)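 MTT assay. Cells were grown in DMEM with 10% FBS and penicillin/streptomycin at 37 °C under 5% CO2, seeded at 1–2×10^3 cells/well and treated 12 h later with 1×10^-12 to 1×10^-5 M ([…] from DMSO stock, final DMSO <0.5%) for 48 h. MTT was added at 0.5 mg mL⁻¹, formazan dissolved in DMSO and read at 570 nm. IC50 is the concentration giving 50% cytotoxicity. Quadruplicates, ≥3 independent experiments.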

T98G = experiment: Cytotoxicity against human T98G cells expressing mutant p53 after 48 hrs by MTT assay; assay type: functional, cell-based; details: read-out: pIC50 (converted); in short: as §1
MCF7 = experiment: Cytotoxicity against human MCF7 cells after 48 hrs by MTT assay; assay type: functional, cell-based; details: MCF7, 48 h, read-out: pIC50 (converted); in short: as §1

SMILES | IC50 [1] | IC50 (T98G) | IC50 (MCF7)
C/C(=N\NC(=S)Nc1ccc(Cl)cc1)c1ccccn1 | 1.7 nM | 5.9 nM | 8.49 nM
C/C(=N\NC(=S)Nc1ccccc1Cl)c1ccccn1 | 2.6 nM | 1.1 nM | 0.16 nM
C/C(=N\NC(=S)Nc1cccc(Cl)c1)c1ccccn1 | 31 nM | 1 nM | 24 nM
C/C(=N\NC(=S)Nc1ccccc1[N+](=O)[O-])c1ccccn1 | 4.3 nM | 6.61 nM | 5.7 nM
C/C(=N\NC(=S)Nc1ccccc1F)c1ccccn1 | 5 nM | 3.1 nM | 0.39 nM
C/C(=N/NC(=S)Nc1ccccc1Cl)c1ccccn1 | 2.6 nM | 1.1 nM | 0.16 nM
C/C(=N/NC(=S)Nc1cccc(Cl)c1)c1ccccn1 | 31 nM | 1 nM | 24 nM
C/C(=N\NC(=S)Nc1cccc(I)c1)c1ccccn1 | 83.9 nM | 61 nM | 45 nM
C/C(=N\NC(=S)Nc1ccc(I)cc1)c1ccccn1 | 59 nM | 64 nM | 6.61 nM
C/C(=N\NC(=S)Nc1cccc(F)c1)c1ccccn1 | 18 nM | 12 nM | 8.99 nM
C/C(=N\NC(=S)Nc1ccc(F)cc1)c1ccccn1 | 10 nM | 17 nM | 1.2 nM
C/C(=N\NC(=S)Nc1ccccc1I)c1ccccn1 | 6.1 nM | 8.09 nM | 4.1 nM
C/C(=N\NC(=S)Nc1cccc([N+](=O)[O-])c1)c1ccccn1 | 69 nM | 140 nM | 38 nM
C/C(=N\NC(=S)Nc1ccc([N+](=O)[O-])cc1)c1ccccn1 | 160 nM | 140 nM | 52 nM
C/C(=N/NC(=S)Nc1ccccc1)c1ccccn1 | 1.4 nM | 6.81 nM | 0.18 nM

From ChEMBL document CHEMBL2034980, “N⁴-Phenyl-substituted 2-acetylpyridine thiosemicarbazones: cytotoxicity against human tumor cells, structure-activity relationship studies and investigation on the mechanism of action” (Bioorg Med Chem, 2012)
